According to BindingDB's records for doi:10.1021/jm00027a001 (Telios Pharmaceuticals, 1994):
*1 amine or outer side, *2 acyl side, *3 side chain or, on linkers, in order; H or OH if unused. Where a SMILES comes first, the peptide text is derived from it. Bridges are numbered along the chain shown (N, C = ends). X2 = N[C@H](C(=O)[*:1])C1(S[*:2])CCCCC1

What was measured:
[1] = molecular target: Integrin alpha-IIb/beta-3 (Homo sapiens, UniProt P05106+P08514); experiment: Binding affinity against integrin alpha 2b-beta 3 in enzyme linked immunosorbent assay (ELISA)
Integrin alpha-IIb/beta-3, sequence (P05106 27-788 limits assumed): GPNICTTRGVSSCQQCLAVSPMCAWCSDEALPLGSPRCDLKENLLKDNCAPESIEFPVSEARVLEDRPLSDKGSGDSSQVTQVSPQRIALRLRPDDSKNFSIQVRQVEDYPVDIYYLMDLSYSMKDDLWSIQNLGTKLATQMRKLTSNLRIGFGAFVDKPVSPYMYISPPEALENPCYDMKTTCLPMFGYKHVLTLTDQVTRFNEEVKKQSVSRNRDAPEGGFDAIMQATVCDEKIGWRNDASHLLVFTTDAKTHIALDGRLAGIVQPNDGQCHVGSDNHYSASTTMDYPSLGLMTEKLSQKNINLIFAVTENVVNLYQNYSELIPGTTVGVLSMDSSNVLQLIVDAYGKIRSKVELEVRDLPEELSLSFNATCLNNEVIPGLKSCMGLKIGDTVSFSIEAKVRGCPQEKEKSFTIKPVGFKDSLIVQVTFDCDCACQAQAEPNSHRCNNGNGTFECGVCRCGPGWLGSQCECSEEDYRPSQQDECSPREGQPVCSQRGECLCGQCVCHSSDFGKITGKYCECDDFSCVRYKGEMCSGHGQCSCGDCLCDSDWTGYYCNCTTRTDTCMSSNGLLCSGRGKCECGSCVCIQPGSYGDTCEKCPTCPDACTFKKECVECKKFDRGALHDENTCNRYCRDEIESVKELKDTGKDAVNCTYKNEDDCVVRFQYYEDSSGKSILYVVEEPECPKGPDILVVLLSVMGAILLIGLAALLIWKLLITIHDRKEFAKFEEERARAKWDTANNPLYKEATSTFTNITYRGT
Integrin alpha-IIb/beta-3, sequence (P08514 32-887 limits assumed): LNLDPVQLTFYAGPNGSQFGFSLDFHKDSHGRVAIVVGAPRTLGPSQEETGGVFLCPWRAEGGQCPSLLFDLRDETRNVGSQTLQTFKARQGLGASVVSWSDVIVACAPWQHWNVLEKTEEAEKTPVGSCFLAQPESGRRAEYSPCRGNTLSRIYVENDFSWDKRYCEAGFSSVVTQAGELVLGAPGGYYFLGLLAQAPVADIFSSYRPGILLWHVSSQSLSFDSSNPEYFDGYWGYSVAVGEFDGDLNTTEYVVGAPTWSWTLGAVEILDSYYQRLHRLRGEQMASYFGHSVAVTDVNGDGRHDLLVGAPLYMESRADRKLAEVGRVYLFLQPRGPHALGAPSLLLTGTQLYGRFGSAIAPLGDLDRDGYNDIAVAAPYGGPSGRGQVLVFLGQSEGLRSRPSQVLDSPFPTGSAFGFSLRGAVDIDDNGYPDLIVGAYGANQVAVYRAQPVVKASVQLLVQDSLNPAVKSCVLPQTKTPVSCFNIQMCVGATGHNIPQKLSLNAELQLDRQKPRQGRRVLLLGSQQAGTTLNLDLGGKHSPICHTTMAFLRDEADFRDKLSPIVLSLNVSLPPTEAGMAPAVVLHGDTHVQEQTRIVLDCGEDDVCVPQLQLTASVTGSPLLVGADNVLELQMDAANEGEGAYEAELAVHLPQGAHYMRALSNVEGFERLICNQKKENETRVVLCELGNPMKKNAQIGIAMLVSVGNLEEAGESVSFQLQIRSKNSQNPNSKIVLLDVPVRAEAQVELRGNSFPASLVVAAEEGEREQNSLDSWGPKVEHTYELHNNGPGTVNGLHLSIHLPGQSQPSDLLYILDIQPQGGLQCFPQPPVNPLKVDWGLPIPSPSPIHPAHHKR
Integrin alpha-IIb/beta-3, sequence (P08514 891-1039 limits assumed): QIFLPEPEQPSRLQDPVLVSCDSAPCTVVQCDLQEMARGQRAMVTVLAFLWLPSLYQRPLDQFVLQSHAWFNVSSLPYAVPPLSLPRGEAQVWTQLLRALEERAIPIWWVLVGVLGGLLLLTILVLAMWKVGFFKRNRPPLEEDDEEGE
Method in brief: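 Purified human platelet αIIbβ3 (from outdated platelets, octyl glucoside extract) in TBS with 20 mM octyl glucoside, 2 mM MgCl2 and 2 mM CaCl2 binds to plate-coated human fibrinogen (10 µg/mL in TBS) with 10-fold serial peptide dilutions for 3 h at room temperature. Bound receptor is detected with rabbit anti-αIIbβ3, then HRP anti-rabbit IgG, with o-phenylenediamine/H2O2 at pH 5.0. IC50 is reported.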

[2] = molecular target: Integrin alpha-5/beta-1 (Homo sapiens, UniProt P05556+P08648); experiment: Binding affinity against integrin alpha5-beta1 in enzyme linked immunosorbent assay (ELISA)
[3] = molecular target: Integrin alpha-V/beta-5 (Homo sapiens, UniProt P06756+P18084); experiment: Binding affinity against integrin alpha V-beta5 in enzyme linked immunosorbent assay (ELISA)
Integrin alpha-V/beta-5, sequence (P06756 31-889 limits assumed): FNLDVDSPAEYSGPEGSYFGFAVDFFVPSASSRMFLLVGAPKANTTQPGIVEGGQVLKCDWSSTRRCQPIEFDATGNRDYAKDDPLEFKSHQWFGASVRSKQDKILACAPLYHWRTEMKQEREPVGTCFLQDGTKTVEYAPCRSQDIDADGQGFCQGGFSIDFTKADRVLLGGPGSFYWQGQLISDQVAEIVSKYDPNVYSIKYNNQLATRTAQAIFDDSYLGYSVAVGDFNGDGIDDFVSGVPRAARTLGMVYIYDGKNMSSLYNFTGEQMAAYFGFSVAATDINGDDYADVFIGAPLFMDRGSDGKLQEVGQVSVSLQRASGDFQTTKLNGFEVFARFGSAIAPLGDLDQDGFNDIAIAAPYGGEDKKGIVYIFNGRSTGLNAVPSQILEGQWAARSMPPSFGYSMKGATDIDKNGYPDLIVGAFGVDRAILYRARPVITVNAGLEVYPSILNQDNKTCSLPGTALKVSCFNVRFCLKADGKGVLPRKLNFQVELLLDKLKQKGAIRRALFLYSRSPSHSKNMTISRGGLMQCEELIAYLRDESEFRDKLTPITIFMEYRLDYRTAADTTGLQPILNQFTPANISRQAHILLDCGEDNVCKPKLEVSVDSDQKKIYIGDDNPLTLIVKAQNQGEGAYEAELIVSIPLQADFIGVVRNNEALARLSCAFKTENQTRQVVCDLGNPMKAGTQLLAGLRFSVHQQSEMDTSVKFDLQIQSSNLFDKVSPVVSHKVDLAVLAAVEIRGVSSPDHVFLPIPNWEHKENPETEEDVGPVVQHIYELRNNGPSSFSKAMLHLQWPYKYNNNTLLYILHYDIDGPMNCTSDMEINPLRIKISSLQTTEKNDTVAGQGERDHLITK
Integrin alpha-V/beta-5, sequence (P06756 891-1048 limits assumed): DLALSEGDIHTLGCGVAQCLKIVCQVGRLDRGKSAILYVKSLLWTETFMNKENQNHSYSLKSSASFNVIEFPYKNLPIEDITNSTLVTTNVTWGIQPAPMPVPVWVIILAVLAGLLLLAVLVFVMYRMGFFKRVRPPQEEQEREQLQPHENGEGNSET
Integrin alpha-V/beta-5, sequence (P18084 24-799 limits assumed): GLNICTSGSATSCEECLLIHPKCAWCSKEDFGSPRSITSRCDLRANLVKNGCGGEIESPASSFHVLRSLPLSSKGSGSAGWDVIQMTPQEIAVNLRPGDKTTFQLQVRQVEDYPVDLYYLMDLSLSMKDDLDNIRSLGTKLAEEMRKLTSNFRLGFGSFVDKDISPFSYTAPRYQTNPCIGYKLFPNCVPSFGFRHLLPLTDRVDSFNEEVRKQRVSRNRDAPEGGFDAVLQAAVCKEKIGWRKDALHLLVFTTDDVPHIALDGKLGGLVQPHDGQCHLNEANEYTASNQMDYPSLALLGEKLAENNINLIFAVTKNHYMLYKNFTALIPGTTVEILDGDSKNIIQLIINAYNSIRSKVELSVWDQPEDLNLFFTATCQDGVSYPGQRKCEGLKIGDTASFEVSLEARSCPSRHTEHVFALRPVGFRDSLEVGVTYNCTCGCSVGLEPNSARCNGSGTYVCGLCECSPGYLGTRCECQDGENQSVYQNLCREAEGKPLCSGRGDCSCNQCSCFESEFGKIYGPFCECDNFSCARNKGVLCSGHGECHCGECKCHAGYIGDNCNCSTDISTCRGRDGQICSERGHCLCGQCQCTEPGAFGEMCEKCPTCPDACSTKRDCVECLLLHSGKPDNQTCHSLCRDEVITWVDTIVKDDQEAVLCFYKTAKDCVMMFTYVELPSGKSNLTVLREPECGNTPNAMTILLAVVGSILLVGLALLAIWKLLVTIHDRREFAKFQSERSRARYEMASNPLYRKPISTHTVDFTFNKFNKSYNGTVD
Method in brief: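 It is added to wells coated with human vitronectin in 0.1 M carbonate, pH 9.6, with 10-fold serial peptide dilutions for 3 h at room temperature. Detection uses rabbit anti-VnR, HRP anti-rabbit IgG and o-phenylenediamine/H2O2.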

IC50 [1] [µM] | IC50 [2] [µM] | IC50 [3] [µM] | Compound
6.2 | 6.2 |  | COc1ccc(C[C@@H]2NC(=O)[C@H](CC(=O)O)NC(=O)CNC(=O)[C@H](CCCN=C(N)N)NC(=O)[C@H](Cc3c[nH]cn3)NC(=O)[C@H](CCCN=C(N)N)NC(=O)[C@@H](N)CCC/N=C(/N)NC(=O)[C@@H](N)C3(CCCCC3)SSC[C@@H](C(=O)N[C@@H](CCCN=C(N)N)C(=O)O)NC(=O)[C@H](CCCN=C(N)N)NC2=O)cc1 [R(Pmc)-G-H-R-G-D-(Y-OMe)-R-C-R] (H-RRHRGDY(Me)RCR-OH; linker 1-9 via X2)
4.7 |  | 4.7 | COc1ccc(C[C@@H]2NC(=O)[C@H](CC(=O)O)NC(=O)CNC(=O)[C@H](CCCN=C(N)N)NC(=O)[C@H](Cc3c[nH]cn3)NC(=O)[C@H](CC(N)=O)NC(=O)[C@@H](N)CCC/N=C(/N)NC(=O)[C@@H](N)C3(CCCCC3)SSC[C@@H](C(=O)N[C@@H](CCCN=C(N)N)C(=O)O)NC(=O)[C@H](CCCN=C(N)N)NC2=O)cc1 [R(Pmc)-N-H-R-G-D-(Y-OMe)-R-C-R] (H-RNHRGDY(Me)RCR-OH; linker 1-9 via X2)
